Assay [1] is described as follows: Cytotoxicity against human Mino cells assessed as reduction in cell viability after 72 hrs by MTT assay. Format: functional, cell-based. In a few lines: (§1)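 Cells seeded in triplicate at 3 × 10³ cells/well: 293_CHI3L1, U373 and C6 in DMEM; UPN1 in alpha-MEM; Granta, JeKo and Mino in RPMI. Compounds added by serial dilution at final 0.01, 0.1, 1, 10 and 100 µM for 72 h. MTT read-out gives viable cells as % of DMSO vehicle control. IC50 is the concentration giving 50% cell death versus control.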
(In general: Formazan colour is commonly taken as a measure of viable cells.)

Assay [2] deals with Granta. In words: Cytotoxicity against human Granta cells assessed as reduction in cell viability at 100 uM after 72 hrs by MTT assay. Format: functional, cell-based. In a few lines: as §1
Assay [3] relates to Mino. The assay can be described thus: Cytotoxicity against human Mino cells assessed as reduction in cell viability at 100 uM after 72 hrs by MTT assay. Format: functional, cell-based. Put shortly: as §1
The nature of assay [4]: Cytotoxicity against human Jeko cells assessed as viable cells at 100 uM after 72 hrs by MTT assay. Format: functional. Conditions: JeKo-1, 72 h, read-out: Activity. Put shortly:
as §1

The nature of assay [5]: Cytotoxicity against human UPN1 cells assessed as viable cells at 100 uM after 72 hrs by MTT assay. Format: functional. The conditions noted are these: UPN1, 72 h, read-out: Activity. Put shortly:
as §1

Assay [6] relates to Granta. The assay can be described thus: Cytotoxicity against human Granta cells assessed as reduction in cell viability after 72 hrs by MTT assay. Format: functional, cell-based. Put shortly: as §1
The nature of assay [7]: Cytotoxicity against human Jeko cells assessed as reduction in cell viability after 72 hrs by MTT assay. Format: functional, cell-based. The conditions noted are these: JeKo-1, 72 h. Put shortly: as §1
Assay [8] can be described thus: Cytotoxicity against human UPN1 cells assessed as reduction in cell viability after 72 hrs by MTT assay. Format: functional, cell-based. Conditions: UPN1, 72 h. In a few lines: as §1
A short description of assay [9]: Cytotoxicity against human U373 cells assessed as reduction in cell viability after 72 hrs by MTT assay. Conditions: U373 MG. Format: functional, cell-based, U-373MG ATCC. In a few lines:
as §1

The subject of assay [10] is C6. In words: Cytotoxicity against rat C6 cells assessed as reduction in cell viability after 72 hrs by MTT assay. Format: functional, cell-based. Conditions: C6, 72 h. In a few lines: as §1
Assay [11] deals with HEK293. The assay can be described thus: Cytotoxicity against HEK293 cells overexpressing CHI3L1 gene assessed as reduction in cell viability after 72 hrs by MTT assay. Format: functional, cell-based. Conditions: Homo sapiens, HEK293, 72 h. In a few lines: as §1
The nature of assay [12]: Cytotoxicity against human Small cell lung cancer cells assessed as reduction in cell viability after 72 hrs by MTT assay. Format: functional, cell-based. The conditions noted are these: Cancer cell lines.
Assay [13] in a line: Antitumor activity against human Small cell lung cancer cells xenografted in mouse assessed as tumor growth inhibition. Format: functional, Cancer cell lines. (In general: Xenograft models place foreign cells or tissue in a host animal.)
The target in assay [14] is T1, Mitogen-activated protein kinase; ERK1/ERK2 (Homo sapiens) (UniProt P27361+P28482). In words: Inhibition of ERK1/2 phosphorylation in human HEK293 cells overexpressing CHI3L1 gene after 24 hrs by Western blot analysis. Format: cell-based. Put shortly:
(§2)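 293_CHI3L1 or U373 cells seeded in triplicate at 10⁵ cells/well in DMEM/10% FBS and grown to near-confluence. Serum-starved 24 h; U373 then stimulated with 10% FBS. Treated with compound 24 h. Lysates run on 10% SDS–PAGE and blotted for phospho-ERK1/2 or phospho-AKT1 (4 °C overnight), ECL detection. Membranes stripped and reprobed for β-actin.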
(A western blot detects proteins with antibodies after separation by electrophoresis.)

In assay [15] the target is RAC-alpha serine/threonine-protein kinase (Homo sapiens) (UniProt P31749). In words: Inhibition of AKT1 phosphorylation in human HEK293 cells overexpressing CHI3L1 gene after 24 hrs by Western blot analysis. Format: cell-based. Put shortly:
as §2

Assay [16] addresses T1, Mitogen-activated protein kinase; ERK1/ERK2 (Homo sapiens). In words: Inhibition of ERK1/2 phosphorylation in human U373 cells overexpressing CHI3L1 gene after 24 hrs by Western blot analysis. Format: cell-based. Conditions: U-373MG ATCC. Put shortly:
as §2

Assay [17] deals with RAC-alpha serine/threonine-protein kinase (Homo sapiens) (UniProt P31749). In words: Inhibition of AKT1 phosphorylation in human U373 cells overexpressing CHI3L1 gene after 24 hrs by Western blot analysis. The conditions noted are these: U-373MG ATCC. Format: cell-based. Put shortly: as §2
RAC-alpha serine/threonine-protein kinase (Homo sapiens), sequence (P31749 whole entry): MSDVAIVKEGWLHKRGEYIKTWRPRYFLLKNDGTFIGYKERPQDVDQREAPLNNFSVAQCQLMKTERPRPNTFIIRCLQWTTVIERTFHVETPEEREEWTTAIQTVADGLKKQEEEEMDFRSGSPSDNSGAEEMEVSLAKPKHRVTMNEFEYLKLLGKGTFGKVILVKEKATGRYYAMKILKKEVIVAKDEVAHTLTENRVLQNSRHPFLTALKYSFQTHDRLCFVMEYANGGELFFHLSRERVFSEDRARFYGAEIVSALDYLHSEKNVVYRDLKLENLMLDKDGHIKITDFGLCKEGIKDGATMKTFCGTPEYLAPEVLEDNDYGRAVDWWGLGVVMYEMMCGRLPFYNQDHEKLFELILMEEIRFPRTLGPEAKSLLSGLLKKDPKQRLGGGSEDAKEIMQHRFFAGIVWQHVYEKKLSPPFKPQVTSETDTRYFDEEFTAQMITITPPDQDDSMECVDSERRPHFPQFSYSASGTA
The target of assay [18] is T1, Mitogen-activated protein kinase; ERK1/ERK2 (Homo sapiens). In words: Inhibition of ERK1/2 phosphorylation in human HEK293 cells overexpressing CHI3L1 gene at 10 uM after 24 hrs by Western blot analysis. Format: cell-based. In a few lines: as §2
For assay [19] the target is unchanged. The assay can be described thus: Inhibition of ERK1/2 phosphorylation in human HEK293 cells overexpressing CHI3L1 gene at 50 uM after 24 hrs by Western blot analysis. Format: cell-based. In a few lines: as §2
For assay [20], the target named is RAC-alpha serine/threonine-protein kinase (Homo sapiens) (UniProt P31749). In words: Inhibition of AKT1 phosphorylation in human HEK293 cells overexpressing CHI3L1 gene at 50 uM after 24 hrs by Western blot analysis. Format: cell-based. In a few lines:
as §2

The test system of assay [21] is HEK293. The assay can be described thus: Cytotoxicity against HEK293 cells overexpressing CHI3L1 gene assessed as reduction in cell viability at 50 uM after 72 hrs by MTT assay. Format: functional, cell-based. Conditions: Homo sapiens.
For assay [22], the target named is RAC-alpha serine/threonine-protein kinase (Homo sapiens) (UniProt P31749). The assay can be described thus: Inhibition of AKT1 phosphorylation in human HEK293 cells overexpressing CHI3L1 gene at 10 uM after 24 hrs by Western blot analysis. Format: cell-based. Put shortly:
as §2

The target is the same in assay [23]. In words: Inhibition of AKT1 phosphorylation in human U373 cells at 10 uM after 24 hrs by Western blot analysis. Format: cell-based. The conditions noted are these: U-373MG ATCC. In a few lines:
as §2

Assay [24] has as its target T1, Mitogen-activated protein kinase; ERK1/ERK2 (Homo sapiens). The assay can be described thus: Inhibition of ERK1/2 phosphorylation in human U373 cells at 50 uM after 24 hrs by Western blot analysis. Format: cell-based. The conditions noted are these: U-373MG ATCC. In a few lines:
as §2

In assay [25] the test system is C6. The assay can be described thus: Cytotoxicity against rat C6 cells assessed as reduction in cell viability at 1 uM after 72 hrs by MTT assay in presence of temozolomide. Format: functional. In a few lines: (§3)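 U373 or C6 glioma cells seeded in triplicate at 3 × 10³ cells/well in DMEM. Exposed 72 h to temozolomide at final 10, 100, 250, 500 and 1000, alone or combined with 1 µM bradykinin antagonist. MTT read-out gives viability as % of vehicle control. Mean of two experiments run in triplicate.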

The nature of assay [26]: (§4) Cytotoxicity against human U373 cells assessed as reduction in cell viability at 1 uM after 72 hrs by MTT assay in presence of temozolomide. Format: functional, U-373MG ATCC. In a few lines: as §3
Assay [27] relates to U-373MG ATCC. The assay is described as §4. Format: functional. Put shortly:
as §3

Structures are written as SMILES. pIC50: −log10 of the molar value. The source made the active and inactive calls. No cut-off for these calls is given here. Where only a bound is given, the exact number is not on record here.

What is called pIC50 is the IC50 on a negative log10 scale, so that one unit is a factor of ten. A word on the TGI: it is the reduction of tumour growth relative to the control group.

T1 sequence (P27361 whole entry, looked up): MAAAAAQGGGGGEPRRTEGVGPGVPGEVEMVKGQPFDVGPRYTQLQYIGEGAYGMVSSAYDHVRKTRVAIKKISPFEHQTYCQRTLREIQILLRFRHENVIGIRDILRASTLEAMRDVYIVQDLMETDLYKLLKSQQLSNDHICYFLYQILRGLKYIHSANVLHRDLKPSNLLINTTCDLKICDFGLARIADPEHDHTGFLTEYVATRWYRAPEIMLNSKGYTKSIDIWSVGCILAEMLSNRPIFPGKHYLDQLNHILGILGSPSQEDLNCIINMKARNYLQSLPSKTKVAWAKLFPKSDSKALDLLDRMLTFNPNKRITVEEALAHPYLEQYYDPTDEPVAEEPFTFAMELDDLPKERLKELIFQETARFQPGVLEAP
T1 sequence (P28482 whole entry, looked up): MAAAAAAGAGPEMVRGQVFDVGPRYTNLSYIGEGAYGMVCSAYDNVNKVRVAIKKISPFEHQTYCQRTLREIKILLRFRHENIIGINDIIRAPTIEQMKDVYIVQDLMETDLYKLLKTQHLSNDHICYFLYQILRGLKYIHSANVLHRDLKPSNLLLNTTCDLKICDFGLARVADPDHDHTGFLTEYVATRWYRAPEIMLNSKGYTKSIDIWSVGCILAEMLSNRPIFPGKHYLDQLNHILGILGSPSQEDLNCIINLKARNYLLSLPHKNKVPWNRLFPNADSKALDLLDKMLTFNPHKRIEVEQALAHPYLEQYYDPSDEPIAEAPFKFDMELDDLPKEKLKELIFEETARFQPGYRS

Turning to `O=C1N=C(N2N=C(c3ccc(Br)cc3)CC2c2ccc(Cl)cc2)S/C1=C1\C(=O)Nc2ccc(Br)cc21` (configuration not stated), the pIC50 in assay [1] is 6.57.

Take `O=C1N=C(N2N=C(c3ccc(Cl)cc3)CC2c2ccc(Cl)cc2)S/C1=C1\C(=O)Nc2ccc(Br)cc21` (configuration not stated): in [1], the pIC50 was 6.14.

Turning to `O=C1N=C(N2N=C(c3ccc(Cl)cc3)CC2c2ccc(Cl)cc2)S/C1=C1\C(=O)Nc2ccccc21` (configuration not stated), the pIC50 in assay [1] was 4.17. Besides, the outcome in [2] and in assay [3] was inactive. The viability at 100 µM in assay [4] and in assay [5] was 60% each time.

As for `COc1ccc(NC(=O)COc2ccc(Cl)cc2/C=C2\SC(=S)N(Nc3nc4ccccc4s3)C2=O)cc1`, in assay [1], the pIC50 was 4.26.

In the case of `O=C1N=C(Nc2ccc(O)cc2)S/C1=C\c1ccc(Cl)cc1`, the pIC50 in assay [6] is under 4.00; in assay [7], under 4.00; in assay [8], under 4.00; in assay [1], 4.21.

For `O=C1N=C(N2N=C(c3ccc(Br)cc3)CC2c2ccc(Cl)cc2)S/C1=C1\C(=O)Nc2ccc(Cl)cc21` (configuration not stated), in [1], the pIC50 is 5.13.

Consider `CC1(C)CC(NC(=O)[C@H](Cc2ccc(OCc3c(Cl)cccc3Cl)cc2)NC(=O)/C=C/c2c(F)c(F)c(F)c(F)c2F)CC(C)(C)N1`, for which the pIC50 in assay [9] is 5.48; in assay [10], 5.40; in assay [11], 5.42; in assay [6], 4.20; in assay [7], 4.31; in [8], under 4.00. In assay [12], the pIC50 was 5.74. For the same molecule, in [13], the TGI is 91%. Further, the inhibition result in assay [14], in assay [15], in [16] and in assay [17] was “Dose-dependent effect” each time. Besides, the inhibition entry in assay [18], in assay [19], in assay [20], in assay [21], in assay [22] and in assay [23] was “Active” each time. Further, in assay [24], the inhibition entry is “inactive”. Besides, the Activity in assay [25] and in [26] was 80% in each case.

With `COc1ccc(-c2nnc(NC(=O)CN3C(=O)S/C(=C\c4ccc(N(C)C)cc4)C3=O)o2)cc1`, the pIC50 in [6], in assay [7] and in assay [8] was under 4.00 in each case.

As for `N=C(N)NCCC[C@H](NC(=O)C1CC2CCCCC2N1C(=O)[C@H](NC(=O)[C@H](CO)NC(=O)[C@@H](NC(=O)CNC(=O)[C@@H]1C[C@@H](O)CN1C(=O)[C@@H]1CCCN1C(=O)[C@H](CCCNC(=N)N)NC(=O)[C@@H](CCCNC(=N)N)NC(=O)/C=C/c1c(F)c(F)c(F)c(F)c1F)C1Cc2ccccc2C1)C1Cc2ccccc2C1)C(=O)O` (some centres not stated), the pIC50 in assay [9] is under 4.00; in [10] it was 4.43; in assay [11], 4.17; in assay [6], under 4.00; in assay [7] it was 4.30; in assay [8], under 4.00. Besides, the inhibition result in assay [14], in [15], in assay [16] and in assay [17] was “inactive” throughout.

Turning to `CC1(C)CC(NC(=O)[C@H](Cc2ccc(OCc3c(Cl)cccc3Cl)cc2)NC(=O)OCC2c3ccccc3-c3ccccc32)CC(C)(C)N1`, the pIC50 was 4.70 in assay [9]; 4.82 in [10]; 4.59 in [11]; 4.39 in [6]; 4.28 in assay [7]; under 4.00 in assay [8]. In addition, the outcome in assay [25] and in assay [27] was inactive.

Turning to `CN(C)c1ccc(C2CC(c3ccc(Cl)cc3)=NN2C2=NC(=O)/C(=C3/C(=O)Nc4ccc(Br)cc43)S2)cc1` (configuration not stated), in assay [1], the pIC50 is 6.80.

With `O=C1N=C(N2N=C(c3ccc(Br)cc3)CC2c2ccc(Cl)cc2)S/C1=C1\C(=O)Nc2ccccc21` (configuration not stated), the pIC50 in [1] is 5.00.

With `O=C1N=C(N2N=C(c3ccccc3)CC2c2ccc(Cl)cc2)S/C1=C1\C(=O)Nc2ccccc21` (configuration not stated), the pIC50 in assay [6], in assay [7] and in [8] was under 4.00 in each case.

On to `O=C1N=C(N2N=C(c3ccc(Cl)cc3)CC2c2ccc(Cl)cc2)S/C1=C1\C(=O)Nc2ccc(Cl)cc21` (configuration not stated), for which the pIC50 in [10] is 5.91; in assay [1], 4.09.

The values are drawn from ChEMBL document CHEMBL3351641, “Bradykinin antagonists and thiazolidinone derivatives as new potential anti-cancer compounds” (Bioorg Med Chem, 2014).
